Source: ChEMBL document CHEMBL4118253, “Expedient synthesis and biological evaluation of alkenyl acyclic nucleoside phosphonate prodrugs” (Bioorg Med Chem, 2018)

Assays:
Sindbis virus = assay: Antiviral activity against Sindbis Virus infected in African green monkey Vero cells assessed as inhibition of virus-induced cytopathicity; assay type: functional, organism-based
[1] = Cytotoxicity against MDCK cells assessed as alteration of cell morphology by microscopic analysis; assay type: cell-based, Canis lupus familiaris; settings: dog
Influenza B virus [2] = assay: Antiviral activity against Influenza B virus infected in MDCK cells assessed as inhibition of virus-induced cytopathicity by MTS assay; assay type: functional, organism-based
Human betaherpesvirus 5 [3] = assay: Antiviral activity against Human cytomegalovirus Davis infected in HEL cells assessed as inhibition of virus-induced cytopathicity; assay type: functional, organism-based; settings: Human betaherpesvirus 5, Davis
Vaccinia virus = assay: Antiviral activity against Vaccinia virus infected in HEL cells assessed as inhibition of virus-induced cytopathicity; assay type: functional, organism-based; settings: Orthopoxvirus vaccinia
Human alphaherpesvirus 2 = assay: Antiviral activity against Herpes simplex virus 2 G infected in HEL cells assessed as inhibition of virus-induced cytopathicity; assay type: functional, organism-based; settings: Human alphaherpesvirus 2, strain G
Punta Toro virus = assay: Antiviral activity against Punta Toro virus infected in African green monkey Vero cells assessed as inhibition of virus-induced cytopathicity; assay type: functional, organism-based
Human alphaherpesvirus 1 [4] = assay: Antiviral activity against Herpes simplex virus 1 KOS infected in HEL cells assessed as inhibition of virus-induced cytopathicity; assay type: functional, organism-based; settings: Human alphaherpesvirus 1, KOS
Human alphaherpesvirus 1 [5] = assay: Antiviral activity against acyclovir-resistant thymidine kinase deficient Herpes simplex virus 1 KOS infected in HEL cells assessed as inhibition of virus-induced cytopathicity; assay type: functional, organism-based; settings: Human alphaherpesvirus 1, KOS
Yellow fever virus = assay: Antiviral activity against Yellow fever virus infected in African green monkey Vero cells assessed as inhibition of virus-induced cytopathicity; assay type: functional, organism-based
[6] = Cytotoxicity against human HeLa cells assessed as alteration of cell morphology by microscopic analysis; assay type: cell-based
Influenza A virus H3N2 [7] = assay: Antiviral activity against Influenza A virus H3N2 infected in MDCK cells assessed as inhibition of virus-induced cytopathicity by MTS assay; assay type: functional, organism-based
Influenza A virus [8] = assay: Antiviral activity against Influenza A virus H1N1 infected in MDCK cells assessed as inhibition of virus-induced visual cytopathicity; assay type: functional, organism-based
Human adenovirus 2 = assay: Antiviral activity against Adenovirus 2 infected in HEL cells assessed as inhibition of virus-induced cytopathicity; assay type: functional, organism-based; settings: Human mastadenovirus C
Influenza A virus [9] = assay: Antiviral activity against Influenza A virus H1N1 infected in MDCK cells assessed as inhibition of virus-induced cytopathicity by MTS assay; assay type: functional, organism-based
[10] = system: Respiratory syncytial virus; assay: Antiviral activity against Respiratory syncytial virus infected in human HeLa cells assessed as inhibition of virus-induced cytopathicity; assay type: functional, organism-based
Human alphaherpesvirus 3 [11] = assay: Antiviral activity against thymidine kinase deficient Varicella-Zoster virus infected in HEL cells assessed as reduction in virus plaque formation; assay type: functional, organism-based; settings: Human alphaherpesvirus 3, HEL
Influenza A virus H3N2 [12] = assay: Antiviral activity against Influenza A virus H3N2 infected in MDCK cells assessed as inhibition of virus-induced visual cytopathicity; assay type: functional, organism-based
Human respirovirus 3 = assay: Antiviral activity against Parainfluenza virus 3 infected in human HeLa cells assessed as inhibition of virus-induced cytopathicity; assay type: functional, organism-based; settings: Human respirovirus 3, HeLa
[13] = system: Vesicular stomatitis virus; assay: Antiviral activity against Vesicular stomatitis virus infected in human HeLa cells assessed as inhibition of virus-induced cytopathicity; assay type: functional, organism-based
[14] = system: Mammalian orthoreovirus 1; assay: Antiviral activity against Reovirus-1 infected in human HeLa cells assessed as inhibition of virus-induced cytopathicity; assay type: functional, organism-based; settings: Mammalian orthoreovirus 1, HeLa
[15] = Cytotoxicity against African green monkey Vero cells assessed as alteration of cell morphology by microscopic analysis; assay type: cell-based; settings: chlorocebus sabaeus
Method in brief: (§1)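 The value is the minimal cytotoxic concentration (MCC), the lowest concentration that causes a microscopically visible change in cell morphology. It was read in the same HEL or Vero cell cultures used for the antiviral tests.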

Influenza B virus [16] = assay: Antiviral activity against Influenza B virus infected in MDCK cells assessed as inhibition of virus-induced visual cytopathicity; assay type: functional, organism-based
Human coronavirus 229E = assay: Antiviral activity against Human coronavirus 229E infected in HEL cells assessed as inhibition of virus-induced cytopathicity; assay type: functional, organism-based
Human betaherpesvirus 5 [17] = assay: Antiviral activity against Human cytomegalovirus AD169 infected in HEL cells assessed as inhibition of virus-induced cytopathicity; assay type: functional, organism-based; settings: Human betaherpesvirus 5, AD169, HEL
Coxsackievirus B4 = assay: Antiviral activity against Coxsackie virus B4 infected in African green monkey Vero cells assessed as inhibition of virus-induced cytopathicity; assay type: functional, organism-based; settings: Enterovirus B
[18] = Cytotoxicity against HEL cells assessed as alteration of cell morphology by microscopic analysis; assay type: cell-based; settings: human; method in brief: as §1
Human alphaherpesvirus 3 [19] = assay: Antiviral activity against thymidine kinase expressing Varicella-Zoster virus infected in HEL cells assessed as reduction in virus plaque formation; assay type: functional, organism-based; settings: Human alphaherpesvirus 3, HEL
[20] = Half life in rat serum by 31P NMR analysis; assay type: ADME, cell-free
[21] = Half life in human serum by 31P NMR analysis; assay type: ADME, cell-free

Compound	EC50 (Sindbis virus) [µM]	MCC [1] [µM]	EC50 (Influenza B virus [2]) [µM]	EC50 (Human betaherpesvirus 5 [3]) [µM]	EC50 (Vaccinia virus) [µM]	EC50 (Human alphaherpesvirus 2) [µM]	EC50 (Punta Toro virus) [µM]	EC50 (Human alphaherpesvirus 1 [4]) [µM]	EC50 (Human alphaherpesvirus 1 [5]) [µM]	EC50 (Yellow fever virus) [µM]	MCC [6] [µM]	EC50 (Influenza A virus H3N2 [7]) [µM]	EC50 (Influenza A virus [8]) [µM]	EC50 (Human adenovirus 2) [µM]	EC50 (Influenza A virus [9]) [µM]	EC50 [10] [µM]	EC50 (Human alphaherpesvirus 3 [11]) [µM]	EC50 (Influenza A virus H3N2 [12]) [µM]	EC50 (Human respirovirus 3) [µM]	EC50 [13] [µM]	also measured
C/C(=C\CP(=O)(N[C@@H](C)C(=O)OCc1ccccc1)Oc1ccccc1)Cn1ccc(=O)[nH]c1=O (some centres undefined)	> 100	> 100	> 100	> 100	> 100	> 100	> 100	> 100	> 100	> 100	> 100	> 100	> 100	> 100	> 100	> 100	> 100	> 100	> 100	> 100	EC50 [14]: > 100 µM; MCC [15]: > 100 µM; EC50 (Influenza B virus [16]): > 100 µM; EC50 (Human coronavirus 229E): > 100 µM; EC50 (Human betaherpesvirus 5 [17]): > 100 µM; EC50 (Coxsackievirus B4): > 100 µM; MCC [18]: > 100 µM; EC50 (Human alphaherpesvirus 3 [19]): > 100 µM
C/C(=C\CP(=O)(N[C@@H](C)C(=O)OC(C)C)Oc1cccc2ccccc12)Cn1ccc(=O)[nH]c1=O (some centres undefined)	> 100	> 100	> 100	> 100	> 100	> 100	> 100	> 100	> 100	> 100	> 100	> 100	> 100	> 100	> 100	> 100	> 100	> 100	> 100	> 100	EC50 [14]: > 100 µM; MCC [15]: > 100 µM; EC50 (Influenza B virus [16]): > 100 µM; EC50 (Human coronavirus 229E): > 100 µM; EC50 (Human betaherpesvirus 5 [17]): > 100 µM; EC50 (Coxsackievirus B4): > 100 µM; MCC [18]: > 100 µM; EC50 (Human alphaherpesvirus 3 [19]): 20 µM
C/C(=C/CP(=O)(N[C@@H](C)C(=O)OC(C)C)Oc1cccc2ccccc12)Cn1cc(C)c(=O)[nH]c1=O (some centres undefined)	> 100	100	> 100	44.7	> 100	> 100	> 100	> 100	> 100	> 100	≥ 20	> 100	> 100	> 100	> 100	> 100	41.6	> 100	> 100	> 100	EC50 [14]: > 100 µM; MCC [15]: ≥ 20 µM; EC50 (Influenza B virus [16]): > 100 µM; EC50 (Human coronavirus 229E): > 100 µM; EC50 (Human betaherpesvirus 5 [17]): > 20 µM; EC50 (Coxsackievirus B4): > 100 µM; MCC [18]: 100 µM; EC50 (Human alphaherpesvirus 3 [19]): 39.9 µM
C/C(=C/CP(=O)(N[C@@H](C)C(=O)OC(C)C)Oc1cccc2c1CCCC2)Cn1ccc(=O)[nH]c1=O (some centres undefined)	> 100	100	> 100	54.7	> 100	> 100	> 100	> 100	> 100	> 100	> 100	> 100	> 100	> 100	100	> 100	100	> 100	> 100	> 100	EC50 [14]: > 100 µM; MCC [15]: > 100 µM; EC50 (Influenza B virus [16]): > 100 µM; EC50 (Human coronavirus 229E): > 100 µM; EC50 (Human betaherpesvirus 5 [17]): > 20 µM; EC50 (Coxsackievirus B4): > 100 µM; MCC [18]: 100 µM; EC50 (Human alphaherpesvirus 3 [19]): 58.5 µM
C/C(=C\CP(=O)(N[C@@H](C)C(=O)OC(C)C)Oc1cccc2c1CCCC2)Cn1ccc(=O)[nH]c1=O (some centres undefined)	> 100	> 100	> 100	> 100	> 100	> 100	> 100	> 100	> 100	> 100	> 100	> 100	> 100	> 100	> 100	> 100	71.5	> 100	> 100	> 100	EC50 [14]: > 100 µM; MCC [15]: > 100 µM; EC50 (Influenza B virus [16]): > 100 µM; EC50 (Human coronavirus 229E): > 100 µM; EC50 (Human betaherpesvirus 5 [17]): > 100 µM; EC50 (Coxsackievirus B4): > 100 µM; MCC [18]: > 100 µM; EC50 (Human alphaherpesvirus 3 [19]): 29.9 µM
C/C(=C\CP(=O)(N[C@@H](C)C(=O)OC(C)C)Oc1ccccc1)Cn1ccc(=O)[nH]c1=O (some centres undefined)	> 100	> 100	> 100	> 100	> 100	> 100	> 100	> 100	> 100	> 100	> 100	> 100	> 100	> 100	> 100	> 100	> 100	> 100	> 100	> 100	EC50 [14]: > 100 µM; MCC [15]: > 100 µM; EC50 (Influenza B virus [16]): > 100 µM; EC50 (Human coronavirus 229E): > 100 µM; EC50 (Human betaherpesvirus 5 [17]): > 100 µM; EC50 (Coxsackievirus B4): > 100 µM; MCC [18]: > 100 µM; EC50 (Human alphaherpesvirus 3 [19]): > 100 µM
C/C(=C\CP(=O)(N[C@@H](C)C(=O)OCc1ccccc1)Oc1cccc2c1CCCC2)Cn1ccc(=O)[nH]c1=O (some centres undefined)	> 100	> 100	> 100	> 100	> 100	> 100	> 100	> 100	> 100	> 100	≥ 100	> 100	> 100	> 100	> 100	> 100	52.5	> 100	> 100	> 100	EC50 [14]: > 100 µM; MCC [15]: ≥ 100 µM; EC50 (Influenza B virus [16]): > 100 µM; EC50 (Human coronavirus 229E): > 100 µM; EC50 (Human betaherpesvirus 5 [17]): > 100 µM; EC50 (Coxsackievirus B4): > 100 µM; MCC [18]: > 100 µM; EC50 (Human alphaherpesvirus 3 [19]): 55.7 µM
C/C(=C\CP(=O)(N[C@@H](C)C(=O)OCc1ccccc1)Oc1cccc2ccccc12)Cn1ccc(=O)[nH]c1=O (some centres undefined)	> 100	> 100	> 100	> 100	> 100	> 100	> 100	> 100	> 100	> 100	> 100	> 100	> 100	> 100	> 100	> 100	58.5	> 100	> 100	> 100	EC50 [14]: > 100 µM; MCC [15]: > 100 µM; EC50 (Influenza B virus [16]): > 100 µM; EC50 (Human coronavirus 229E): > 100 µM; EC50 (Human betaherpesvirus 5 [17]): > 100 µM; EC50 (Coxsackievirus B4): > 100 µM; MCC [18]: > 100 µM; EC50 (Human alphaherpesvirus 3 [19]): 100 µM
C/C(=C\CP(=O)(N[C@@H](C)C(=O)OC(C)C)Oc1cccc2c1CCCC2)Cn1cc(C)c(=O)[nH]c1=O (some centres undefined)	> 100	> 100	> 100	> 20	> 100	> 100	> 100	> 100	> 100	> 100	≥ 20	> 100	> 100	> 100	> 100	> 100	53.5	> 100	> 100	> 100	t1/2 [20]: > 12 h; EC50 [14]: > 100 µM; MCC [15]: ≥ 20 µM; EC50 (Influenza B virus [16]): > 100 µM; EC50 (Human coronavirus 229E): > 100 µM; t1/2 [21]: > 12 h; EC50 (Human betaherpesvirus 5 [17]): > 100 µM; EC50 (Coxsackievirus B4): > 100 µM; MCC [18]: > 100 µM; EC50 (Human alphaherpesvirus 3 [19]): 58.5 µM
